Assay [1] concerns the target T1, Polyunsaturated fatty acid 5-lipoxygenase (Homo sapiens) (UniProt P09917).
T1 sequence (whole entry): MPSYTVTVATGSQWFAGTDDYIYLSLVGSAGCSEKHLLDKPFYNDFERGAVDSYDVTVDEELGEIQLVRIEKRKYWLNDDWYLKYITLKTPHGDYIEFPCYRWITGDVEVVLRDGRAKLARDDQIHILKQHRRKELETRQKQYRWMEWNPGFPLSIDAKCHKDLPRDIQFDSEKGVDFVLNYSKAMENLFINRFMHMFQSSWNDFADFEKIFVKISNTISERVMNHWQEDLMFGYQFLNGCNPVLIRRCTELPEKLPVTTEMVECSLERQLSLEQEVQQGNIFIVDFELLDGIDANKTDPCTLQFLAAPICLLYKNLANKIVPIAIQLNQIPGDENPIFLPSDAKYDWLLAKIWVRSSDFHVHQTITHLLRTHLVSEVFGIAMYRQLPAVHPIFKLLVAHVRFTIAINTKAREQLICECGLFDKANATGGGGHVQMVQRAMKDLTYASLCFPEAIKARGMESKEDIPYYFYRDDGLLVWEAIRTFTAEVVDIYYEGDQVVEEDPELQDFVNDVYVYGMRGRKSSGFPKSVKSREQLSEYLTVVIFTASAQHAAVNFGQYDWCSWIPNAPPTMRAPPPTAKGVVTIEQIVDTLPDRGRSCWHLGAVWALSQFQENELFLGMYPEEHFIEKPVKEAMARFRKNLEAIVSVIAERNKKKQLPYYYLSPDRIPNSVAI
The experiment in a line: Inhibition of calcium ionophore (A23187)-stimulated human 5-LO assessed as reduction of 5(S)-HETE production by measuring remaining activity at 100 uM preincubated for 15 mins followed by calcium ionophore (A23187) addition measured after 15 mins by LC-MS/MS analysis. In a few lines:
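Heparinized human whole blood (500 µL) preincubated with compound 15 min at 37 °C, then stimulated with 20 µM calcium ionophore A23187 in autologous plasma for 15 min at 37 °C. Plasma spiked with deuterated LTB₄ and HETE internal standards, extracted into ethyl acetate, analysed by LC–MS/MS. Inhibition scored when a level fell by 33% or more versus control.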

Assay [2] has as its target Prostaglandin G/H synthase 1 (Homo sapiens) (UniProt P23219). The experiment in a line: Inhibition of COX1 in human whole blood assessed as reduction in PGD2 production by measuring remaining activity at 100 uM after 1 hr by LC-MS/MS analysis.
Assay [3] has as its target T2, Prostaglandin G/H synthase 1 (Ovis aries) (UniProt P05979).
T2 sequence (whole entry): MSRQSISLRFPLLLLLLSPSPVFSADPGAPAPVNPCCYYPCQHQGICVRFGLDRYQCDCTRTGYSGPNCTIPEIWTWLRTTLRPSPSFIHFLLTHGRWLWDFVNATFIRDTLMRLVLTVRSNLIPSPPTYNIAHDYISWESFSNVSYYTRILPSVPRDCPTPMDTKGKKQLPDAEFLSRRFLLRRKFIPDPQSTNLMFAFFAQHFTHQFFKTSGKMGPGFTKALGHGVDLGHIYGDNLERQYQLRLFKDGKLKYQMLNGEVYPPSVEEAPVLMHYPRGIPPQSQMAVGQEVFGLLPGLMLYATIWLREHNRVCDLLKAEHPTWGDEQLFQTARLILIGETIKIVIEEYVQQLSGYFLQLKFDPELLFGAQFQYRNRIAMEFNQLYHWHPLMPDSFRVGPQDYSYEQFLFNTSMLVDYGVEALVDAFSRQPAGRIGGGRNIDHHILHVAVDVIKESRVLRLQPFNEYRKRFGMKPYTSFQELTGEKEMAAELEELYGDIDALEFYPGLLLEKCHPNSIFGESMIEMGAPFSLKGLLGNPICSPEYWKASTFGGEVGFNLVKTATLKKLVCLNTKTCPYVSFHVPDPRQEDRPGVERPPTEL
In words: Inhibition of ovine COX1 using […] at 10 uM by LC-MS/MS analysis. A digest of the protocol:
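Ovine COX-1 and recombinant human COX-2 tested directly with a commercial COX inhibitor screening kit, following the manufacturer's protocol. COX-derived PGH₂ reduced with SnCl₂; the resulting PGE₂, PGD₂ and PGF₂a diluted in MeOH, spiked with deuterated internal standards and quantified by SPE and LC–MS/MS.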

Some results are limits rather than exact numbers.

Sequence of Prostaglandin G/H synthase 1 (Homo sapiens) (P23219 whole entry): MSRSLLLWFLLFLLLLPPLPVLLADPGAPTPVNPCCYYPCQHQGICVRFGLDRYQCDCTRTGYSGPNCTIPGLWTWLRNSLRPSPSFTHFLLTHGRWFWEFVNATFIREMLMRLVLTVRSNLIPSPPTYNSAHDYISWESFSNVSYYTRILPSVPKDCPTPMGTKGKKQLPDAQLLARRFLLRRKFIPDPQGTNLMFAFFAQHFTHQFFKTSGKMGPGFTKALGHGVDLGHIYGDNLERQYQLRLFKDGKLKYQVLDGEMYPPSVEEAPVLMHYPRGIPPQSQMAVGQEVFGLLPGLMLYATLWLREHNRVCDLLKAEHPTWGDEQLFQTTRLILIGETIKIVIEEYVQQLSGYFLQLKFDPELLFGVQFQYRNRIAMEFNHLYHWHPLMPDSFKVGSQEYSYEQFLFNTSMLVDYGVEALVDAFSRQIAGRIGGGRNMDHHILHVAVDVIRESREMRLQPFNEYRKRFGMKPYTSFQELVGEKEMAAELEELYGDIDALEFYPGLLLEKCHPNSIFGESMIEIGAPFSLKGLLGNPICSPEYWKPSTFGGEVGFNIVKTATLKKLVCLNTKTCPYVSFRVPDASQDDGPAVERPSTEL

With `COc1ccc(CN(Cc2ccccc2)S(=O)(=O)c2ccc(C(=O)O)cc2)cc1`, the results for the Activity in assay [1] and in assay [2] were 120% and 89.2%, respectively. In assay [3], this molecule gave an inhibition of under 0%.

As for `COc1ccc(CN(CC2CCCCC2)S(=O)(=O)c2ccc(C(=O)O)cc2)cc1`, the Activity is 65.6% in assay [1] and 110% in assay [2]. In assay [3], this molecule gave an inhibition of 10.3%.

For the molecule `O=C(O)c1ccc(S(=O)(=O)N(Cc2ccccc2)Cc2ccc(Nc3ccccc3)cc2)cc1`, the values for the Activity in assay [1] and in assay [2] were 56.2% and 109%, respectively. In assay [3], this molecule yielded an inhibition of under 0%.

Turning to `O=C(O)c1ccc(S(=O)(=O)N(Cc2ccccc2)c2ccc(Oc3ccccc3)cc2)cc1`, the figures for the Activity in assay [1] and in assay [2] were 125% and 48.5%, respectively. Further, the inhibition in assay [3] is 12.4%.

Turning to `O=C(O)c1ccc(S(=O)(=O)N(Cc2ccccc2)Cc2ccc(Oc3ccccc3)cc2)cc1`, the Activity turned out to be 98.7% in assay [1] and 61.5% in assay [2]. The same molecule returned an inhibition in assay [3] of 0.3%.

The term inhibition denotes the share of the control response that was lost under treatment. Read a low inhibition as a response near the control.

For the origin of these results see ChEMBL document CHEMBL3091291, “Synthesis and pharmacological characterization of benzenesulfonamides as dual species inhibitors of human and murine mPGES-1” (Bioorg Med Chem, 2013).
